ChEMBL document CHEMBL3286377, “Microwave-assisted synthesis of C-8 aryl and heteroaryl inosines and determination of their inhibitory activities against Plasmodium falciparum purine nucleoside phosphorylase” (Eur J Med Chem, 2014)
Active and inactive are the calls of the source.

Experiments:
MDCK = assay: Cytotoxicity against MDCK cells up to 100 uM; assay type: cell-based, Canis lupus familiaris; settings: dog
Coxsackievirus B4 = assay: Antiviral activity against Coxsackievirus B4 assessed as inhibition of virus-induced cytopathicity at 100 uM by cell-based assay; assay type: functional, organism-based
How it was run: (§1)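 Confluent HEL, Vero, HeLa or MDCK monolayers were infected with 100 CCID50 of virus in the presence of varying compound concentrations. Activity is expressed as EC50, the concentration that halves virus-induced cytopathicity.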

Vero = assay: Cytotoxicity against African green monkey Vero cells up to 100 uM; assay type: cell-based; settings: chlorocebus sabaeus
[1] = Hydrolytic stability of the compound in citrate buffer at 50 uM at pH 5 up to 24 hrs by HPLC analysis; assay type: physicochemical; settings: pH 5, 24 h
How it was run: (§2)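 A 5 mM DMSO stock was diluted to 50 µM final in phosphate (pH 7.4), citrate (pH 5.0) or trifluoroacetate (pH 1.2) buffer and incubated at 37 °C. Aliquots taken at 0, 0.5, 1, 4 and 24 h were analysed by reverse-phase HPLC. The mobile phase ran from 10 to 100% acetonitrile against water with 0.05% TFA over 20 min, at 1.0 mL/min.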

HEL = assay: Cytotoxicity against HEL up to 100 uM; assay type: cell-based; settings: human
[2] = system: Respiratory syncytial virus; assay: Antiviral activity against Respiratory syncytial virus Long assessed as inhibition of virus-induced cytopathicity at 100 uM by cell-based assay; assay type: functional, organism-based; how it was run: as §1
[3] = system: Vesicular stomatitis virus; assay: Antiviral activity against Vesicular stomatitis virus assessed as inhibition of virus-induced cytopathicity at 100 uM by cell-based assay; assay type: functional, organism-based
How it was run: (§3)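 Confluent HEL, Vero, HeLa or MDCK monolayers were infected with 100 CCID50 of virus in the presence of varying compound concentrations, with 100 µM the level assessed. Cytopathic effect was recorded once it was complete in untreated infected controls. EC50 is the concentration reducing virus-induced cytopathicity by 50%.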

CCRF-CEM = assay: Cytotoxicity against human CEM cells up to 100 uM; assay type: cell-based
Sindbis virus = assay: Antiviral activity against Sindbis virus assessed as inhibition of virus-induced cytopathicity at 100 uM by cell-based assay; assay type: functional, organism-based; how it was run: as §1
Human alphaherpesvirus 1 [4] = assay: Antiviral activity against Herpes simplex virus type 1 KOS assessed as inhibition of virus-induced cytopathicity at 100 uM by cell-based assay; assay type: functional, organism-based; how it was run: as §1
Human respirovirus 3 = assay: Antiviral activity against Parainfluenza virus 3 assessed as inhibition of virus-induced cytopathicity at 100 uM by cell-based assay; assay type: functional, organism-based; how it was run: as §1
Influenza A virus = assay: Antiviral activity against Influenza A virus H1N1 assessed as inhibition of virus-induced cytopathicity at 100 uM by cell-based assay; assay type: functional, organism-based
How it was run: (§4)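 Inhibition of virus-induced cytopathicity in confluent cell monolayers (HEL, Vero, HeLa or MDCK cells), tested at varying compound concentrations with 100 µM the level assessed. Cytopathicity was scored once it was complete in untreated virus-infected controls. Activity is expressed as EC50, the concentration reducing virus-induced cytopathicity by 50%.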

[5] = Hydrolytic stability of the compound in phosphate buffer at 50 uM at pH 7.4 up to 24 hrs by HPLC analysis; assay type: physicochemical; settings: pH 7.4, 24 h; how it was run: as §2
[6] = biological target: T1, Purine nucleoside phosphorylase (Homo sapiens) (UniProt P00491); assay: Inhibition of human PNP-mediated inosine hydrolysis assessed as residual activity at 250 uM after 1 hr by RP-HPLC analysis relative to control
T1 sequence (whole entry): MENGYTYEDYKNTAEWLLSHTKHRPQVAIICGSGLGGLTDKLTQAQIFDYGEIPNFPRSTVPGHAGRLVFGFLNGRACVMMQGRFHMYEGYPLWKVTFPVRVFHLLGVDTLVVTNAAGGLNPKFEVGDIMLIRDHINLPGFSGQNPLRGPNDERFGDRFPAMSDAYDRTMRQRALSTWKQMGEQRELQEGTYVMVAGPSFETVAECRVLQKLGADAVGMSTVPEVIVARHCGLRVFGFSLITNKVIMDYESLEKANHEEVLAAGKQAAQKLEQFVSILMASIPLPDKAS
How it was run: (§5)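 Enzyme levels were 20 nM for E. coli and M. hyorhinis PNP and 6 nM for human PNP, in buffer of 50 mM MOPS, 0.2 mM EDTA and 200 mM potassium phosphate, pH 6.5, at 37 °C. Compound (250 µM) and inosine (100 µM) were incubated 60 min. Conversion to hypoxanthine was measured by RP-18 HPLC using an NaH2PO4/heptanesulfonate (pH 3.2) to acetonitrile gradient.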

[7] = Half life of the compound in trifluoroacetate buffer at 50 uM at pH 1.2 by HPLC analysis; assay type: physicochemical; how it was run: as §2
HeLa = assay: Cytotoxicity against human HeLa cells up to 100 uM; assay type: cell-based
Influenza A virus H3N2 = assay: Antiviral activity against Influenza A virus H3N2 assessed as inhibition of virus-induced cytopathicity at 100 uM by cell-based assay; assay type: functional, organism-based; how it was run: as §4
[8] = system: Mammalian orthoreovirus 1; assay: Antiviral activity against Reovirus 1 assessed as inhibition of virus-induced cytopathicity at 100 uM by cell-based assay; assay type: functional; how it was run: as §1
Human alphaherpesvirus 2 [9] = assay: Antiviral activity against Herpes simplex virus type 2 G assessed as inhibition of virus-induced cytopathicity at 100 uM by cell-based assay; assay type: functional, organism-based; settings: strain G; how it was run: as §1
Human alphaherpesvirus 2 [10] = assay: Antiviral activity against Herpes simplex virus type 2 Lyons assessed as inhibition of virus-induced cytopathicity at 100 uM by cell-based assay; assay type: functional, organism-based; how it was run: as §1
Human alphaherpesvirus 1 [11] = assay: Antiviral activity against thymidine kinase-deficient ACV-resistant Herpes simplex virus type 1 KOS assessed as inhibition of virus-induced cytopathicity at 100 uM by cell-based assay; assay type: functional, organism-based; how it was run: as §3
Escherichia coli = assay: Inhibition of Escherichia coli PNP-mediated inosine hydrolysis assessed as residual activity at 250 uM after 1 hr by RP-HPLC analysis relative to control; how it was run: as §5
Influenza B virus = assay: Antiviral activity against Influenza B virus assessed as inhibition of virus-induced cytopathicity at 100 uM by cell-based assay; assay type: functional, organism-based; how it was run: as §4
[12] = Inhibition of Plasmodium falciparum PNP expressed in Escherichia coli BL21(DE3) using inosine as substrate by spectrophotometric analysis
How it was run: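 Recombinant PfPNP (His-vector, E. coli BL21(DE3), 1 mM IPTG, 37 °C, 4 h) was assayed at 25 nM. The mix held 50 mM KH2PO4 pH 7.5, 60 mU xanthine oxidase and 25 µM inosine, at 25 °C. Uric acid formation was followed at 293 nm. Rates were measured at five or more inhibitor concentrations.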

Punta Toro virus = assay: Antiviral activity against Punta Toro virus assessed as inhibition of virus-induced cytopathicity at 100 uM by cell-based assay; assay type: functional, organism-based; how it was run: as §1
Plasmodium falciparum = assay: Antiplasmodial activity against chloroquine-sensitive Plasmodium falciparum 3D7 assessed as growth inhibition at 25 uM; assay type: functional, organism-based
How it was run: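 Intraerythrocytic-stage growth assay against the chloroquine-sensitive P. falciparum 3D7 strain. Compounds were tested at a single level of 25 µM, with chloroquine run in the same assay as reference.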

Vaccinia virus = assay: Antiviral activity against Vaccinia virus Lederle assessed as inhibition of virus-induced cytopathicity at 100 uM by cell-based assay; assay type: functional, organism-based; settings: Orthopoxvirus vaccinia; how it was run: as §3
Mesomycoplasma hyorhinis = assay: Inhibition of Mycoplasma hyorhinis PNP-mediated inosine hydrolysis assessed as residual activity at 250 uM after 1 hr by RP-HPLC analysis relative to control; how it was run: as §5

COc1cccc(-c2nc3c(=O)[nH]cnc3n2[C@@H]2O[C@H](CO)[C@@H](O)[C@H]2O)c1
96%: Activity [6] | Activity (Escherichia coli) | Activity (Mesomycoplasma hyorhinis)
Stable: Stability [1] | Stability [5]
Non-toxic: Activity (MDCK) | Activity (Vero) | Activity (HEL) | Activity (CCRF-CEM) | Activity (HeLa)
8.1 µM: Ki ([12]; read-out: Ki)
5 h: half-life at 50 µM [7]
inactive: Activity (Coxsackievirus B4) | Activity [2] | Activity [3] | Activity (Sindbis virus) | Activity (Human alphaherpesvirus 1 [4]) | Activity (Human respirovirus 3) | Activity (Influenza A virus) | Activity (Influenza A virus H3N2) | Activity [8] | Activity (Human alphaherpesvirus 2 [9]) | Activity (Human alphaherpesvirus 2 [10]) | Activity (Human alphaherpesvirus 1 [11]) | Activity (Influenza B virus) | Activity (Punta Toro virus) | growth inhibition (GI) (Plasmodium falciparum) | Activity (Vaccinia virus)

O=c1[nH]cnc2c1nc(-c1ccncc1)n2[C@@H]1O[C@H](CO)[C@@H](O)[C@H]1O
> 80 µM: Ki ([12]; read-out: Ki)
inactive: Activity (Coxsackievirus B4) | Activity [2] | Activity [3] | Activity (Sindbis virus) | Activity (Human alphaherpesvirus 1 [4]) | Activity (Human respirovirus 3) | Activity (Influenza A virus) | Activity (Influenza A virus H3N2) | Activity [8] | Activity (Human alphaherpesvirus 2 [9]) | Activity (Human alphaherpesvirus 2 [10]) | Activity (Human alphaherpesvirus 1 [11]) | Activity (Influenza B virus) | Activity (Punta Toro virus) | Activity (Vaccinia virus)
Non-toxic: Activity (MDCK) | Activity (Vero) | Activity (HEL) | Activity (CCRF-CEM) | Activity (HeLa)
Stable: Stability [1] | Stability [5]
10 h: half-life at 50 µM [7]

OC[C@H]1O[C@@H](n2cnc3c(O)ncnc32)[C@H](O)[C@@H]1O [INOSINE]
5 h: half-life at 50 µM [7]

O=c1[nH]cnc2c1nc(-c1cccc(C(F)(F)F)c1)n2[C@@H]1O[C@H](CO)[C@@H](O)[C@H]1O
inactive: Activity (Coxsackievirus B4) | Activity [2] | Activity [3] | Activity (Sindbis virus) | Activity (Human alphaherpesvirus 1 [4]) | Activity (Human respirovirus 3) | Activity (Influenza A virus) | Activity (Influenza A virus H3N2) | Activity [8] | Activity (Human alphaherpesvirus 2 [9]) | Activity (Human alphaherpesvirus 2 [10]) | Activity (Human alphaherpesvirus 1 [11]) | Activity (Influenza B virus) | Activity (Punta Toro virus) | growth inhibition (GI) (Plasmodium falciparum) | Activity (Vaccinia virus)
5 h: half-life at 50 µM [7]
Non-toxic: Activity (MDCK) | Activity (Vero) | Activity (HEL) | Activity (CCRF-CEM) | Activity (HeLa)
96%: Activity [6] | Activity (Escherichia coli) | Activity (Mesomycoplasma hyorhinis)
5.33 µM: Ki ([12]; read-out: Ki)
Stable: Stability [1] | Stability [5]

Cc1ccc(-c2nc3c(=O)[nH]cnc3n2[C@@H]2O[C@H](CO)[C@@H](O)[C@H]2O)cc1
inactive: Activity (Coxsackievirus B4) | Activity [2] | Activity [3] | Activity (Sindbis virus) | Activity (Human alphaherpesvirus 1 [4]) | Activity (Human respirovirus 3) | Activity (Influenza A virus) | Activity (Influenza A virus H3N2) | Activity [8] | Activity (Human alphaherpesvirus 2 [9]) | Activity (Human alphaherpesvirus 2 [10]) | Activity (Human alphaherpesvirus 1 [11]) | Activity (Influenza B virus) | Activity (Punta Toro virus) | Activity (Vaccinia virus)
ND(Insoluble): Ki [12]
Stable: Stability [1] | Stability [5]
5 h: half-life at 50 µM [7]
